Blank lines part the entries; values can stand above or below the molecule they belong to.
How the values were obtained:
S1P1 [1] = target: T1, S1P1 (Homo sapiens, UniProt P21453); test: S1P1 internalization, wash-out experiment in S1P1-C6 cells; assay type: cell-based; conditions: 1 µM for 4 h, 18 h compound-free medium, FCM
S1P4 = target: T2, S1P4 (Homo sapiens, UniProt O95977); test: S1PR internalization assay, short-term; assay type: cell-based; conditions: 1 µM, 1 h, FCM, normalized to vehicle
T2 sequence (O95977 1-384): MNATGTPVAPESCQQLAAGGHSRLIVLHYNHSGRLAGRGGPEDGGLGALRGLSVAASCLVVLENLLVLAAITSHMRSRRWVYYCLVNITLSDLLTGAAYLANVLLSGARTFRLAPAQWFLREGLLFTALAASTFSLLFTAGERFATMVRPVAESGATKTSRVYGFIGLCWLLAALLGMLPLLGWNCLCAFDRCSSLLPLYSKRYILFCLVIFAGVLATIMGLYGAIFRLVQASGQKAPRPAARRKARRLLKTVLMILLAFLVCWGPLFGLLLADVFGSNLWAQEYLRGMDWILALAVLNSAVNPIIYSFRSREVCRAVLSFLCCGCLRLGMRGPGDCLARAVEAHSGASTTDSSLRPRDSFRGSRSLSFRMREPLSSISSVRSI
How it was run: (§1)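 C6 glioblastoma cells stably expressing an HA-tagged human S1P receptor subtype, grown in high-glucose DMEM with 10% FBS and penicillin–streptomycin. Test compound or S1P (1 µM) applied for 1 h. Surface receptor stained with anti-HA (clone 3F10), then PE anti-rat IgG, and read by flow cytometry. Vector-transfected C6 cells served as negative control. Levels normalized to vehicle; n = 4 from two independent experiments.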

Human primary astrocytes [2] = test: Ca2+ mobilization assay, agonistic application; assay type: cell-based; conditions: for effect on intracellular Ca2+ mobilization as agonist: Fig. 2A, agonistic application
How it was run: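 Human primary astrocytes were plated at 10 000 cells/well in 384-well plates (day 0), switched to FreeStyle 293 expression medium on day 1 for 18 h, then loaded with FLIPR Calcium 4 dye for 1 h […]. Intracellular Ca2+ was monitored kinetically across a concentration series up to 30 µM, and logEC50 was taken from concentration-response curves.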

S1P1 [3] = target: T1, S1P1; test: S1PR internalization assay, short-term; assay type: cell-based; conditions: 1 µM, 1 h, FCM, normalized to vehicle
How it was run: as §1

S1P5 = S1P5 (Homo sapiens, UniProt Q9H228); test: S1PR internalization assay, short-term; assay type: cell-based; conditions: 1 µM, 1 h, FCM, normalized to vehicle
How it was run: as §1

S1P3 = S1P3 (Homo sapiens, UniProt Q99500); test: S1PR internalization assay, short-term; assay type: cell-based; conditions: 1 µM, 1 h, FCM, normalized to vehicle
How it was run: as §1

S1P2 = S1P2 (Homo sapiens, UniProt O95136); test: S1PR internalization assay, short-term; assay type: cell-based; conditions: 1 µM, 1 h, FCM, normalized to vehicle
How it was run: as §1

Human primary astrocytes [4] = test: Ca2+ mobilization assay, functional antagonism; assay type: cell-based; conditions: 18 h pretreatment, Fig. 2B,C
How it was run: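 Astrocytes were pretreated overnight (18 h) with 1 or 10 µM test compound, then loaded with calcium dye for 1 h without compound before S1P stimulation, with Ca2+ mobilization recorded. Inhibition was assessed against 10 µM S1P. Mean ± SD, n = 4, pooled from three independent experiments.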

Human primary astrocytes [5] = test: cAMP AlphaScreen assay, Gαi-coupled agonist mode; assay type: cell-based; conditions: Fig. 2D, 10 µM FSK
How it was run: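 Primary human astrocytes suspended in HBSS with 0.5 mM IBMX, 5 mM HEPES and 0.1% BSA, 5000 cells/well. Compound added with 10 µM forskolin (final), 30 min at room temperature. Lysis buffer (pH 7.4) carried biotin-cAMP/donor beads, then 1 h dark. AlphaScreen read: excitation 680 nm, emission 570 nm. Baseline-corrected, normalized to S1P, three-parameter curve fit. Mean ± SD, n = 3–5 over three experiments.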

Human primary astrocytes [6] = test: cAMP AlphaScreen assay, functional antagonism; assay type: cell-based; conditions: 10 µM, 18 h pretreatment
How it was run: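 Astrocytes were pretreated 18 h with 10 µM test compound, then resuspended in HBSS with 0.5 mM IBMX, 5 mM HEPES and 0.1% BSA at 5000 cells/well. Cells were stimulated with S1P plus 10 µM forskolin for 30 min at room temperature. cAMP was read by AlphaScreen after 1 h dark incubation with donor beads in lysis buffer. Data were baseline-corrected, normalized to S1P response and fitted with three-parameter curves. Mean ± SD, n = 3–4.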

[7] = tested on: cuprizone‐induced demyelination; test: cuprizone-induced demyelination, preventative paradigm; assay type: in vivo, C57BL/6J mice; conditions: 30 mg/kg b.i.d. oral during 5 weeks 0.2% cuprizone
How it was run: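 Male C57BL/6J mice (8 weeks old) received 0.2% cuprizone diet for 5 weeks with concurrent oral test compound, 30 mg/kg suspension in 0.25% methylcellulose/0.05% polysorbate 80, twice daily 8 h apart. Brains were perfusion-fixed in 10% NBF and cryoprotected, then cut into 30 µm coronal sections. Sections were stained with Black Gold II and immunostained for Olig2 and Iba1. Signal was quantified in a constant ROI in the midline corpus callosum or cingulum.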

[8] = target: S1P1‐EGFP fusion construct (Homo sapiens, UniProt P21453); test: S1P1-EGFP internalization imaging in human primary astrocytes; assay type: cell-based; conditions: 1 µM, 1 h
S1P1 [9] = target: T1, S1P1; test: compensated interferometric reader; assay type: binding
How it was run: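 Nanovesicles were made by sonicating C6 glioblastoma cells overexpressing HA-tagged human S1P1, with vector-transfected C6 cells as control. Vesicles were incubated 1 h with increasing test compound concentrations. Compensated interferometric reader signal was read against a reference of compound without vesicles. Specific binding was taken as S1P1-vesicle signal minus control-vesicle signal.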

[10] = tested on: cuprizone‐induced demyelination; test: cuprizone model, therapeutic paradigm; assay type: in vivo, C57BL/6J mice; conditions: 30 mg/kg
Human primary astrocytes [11] = test: Single-cell RNA-seq of cytokine-stimulated astrocytes; assay type: cell-based; conditions: 1 µM; for number of DEGs, cytokines + ponesimod vs cytokines: total
How it was run: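 Primary human astrocytes (500 000 cells per 6 cm dish) received a cytokine mix (TNF-α, IFN-γ, IL-17, IL-1β, IL-6; 25 ng/ml each) ± 1 µM test compound for 24 or 48 h. 10x Chromium 3′ v3 capture targeted 10 000 cells, with NovaSeq sequencing and GRCh38 alignment. Data were normalized by regularized negative binomial regression and SNN-clustered. MAST DEGs: FDR p < .05, log2FC > 1.1. A fibroblast/pericyte cluster was excluded.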

MS fatigue = conditions: OPTIMUM Phase 3 study; cited from earlier work
S1P1 [12] = conditions: cited from earlier work

T1 sequence (P21453 whole entry): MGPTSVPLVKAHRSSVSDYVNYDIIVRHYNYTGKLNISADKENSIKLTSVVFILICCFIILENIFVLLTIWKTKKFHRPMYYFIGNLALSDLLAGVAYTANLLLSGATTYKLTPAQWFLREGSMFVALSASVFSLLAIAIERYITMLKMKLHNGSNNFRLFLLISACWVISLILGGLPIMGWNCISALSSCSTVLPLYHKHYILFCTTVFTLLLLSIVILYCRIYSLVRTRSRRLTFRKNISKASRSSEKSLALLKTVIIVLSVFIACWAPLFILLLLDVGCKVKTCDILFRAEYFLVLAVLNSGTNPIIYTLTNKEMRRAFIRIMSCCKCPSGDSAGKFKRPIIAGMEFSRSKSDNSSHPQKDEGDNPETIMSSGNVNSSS
Sequence of S1P3 (Q99500 whole entry): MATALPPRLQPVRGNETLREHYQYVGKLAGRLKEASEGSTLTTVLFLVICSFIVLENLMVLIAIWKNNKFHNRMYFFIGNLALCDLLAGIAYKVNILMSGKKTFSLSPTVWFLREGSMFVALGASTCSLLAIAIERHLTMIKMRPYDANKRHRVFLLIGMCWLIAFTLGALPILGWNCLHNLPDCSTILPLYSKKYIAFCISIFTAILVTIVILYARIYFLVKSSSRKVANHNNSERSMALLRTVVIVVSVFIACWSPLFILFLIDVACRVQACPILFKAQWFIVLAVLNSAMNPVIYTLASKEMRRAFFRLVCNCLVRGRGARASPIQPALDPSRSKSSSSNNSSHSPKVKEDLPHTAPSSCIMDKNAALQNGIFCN
Sequence of S1P2 (O95136 whole entry): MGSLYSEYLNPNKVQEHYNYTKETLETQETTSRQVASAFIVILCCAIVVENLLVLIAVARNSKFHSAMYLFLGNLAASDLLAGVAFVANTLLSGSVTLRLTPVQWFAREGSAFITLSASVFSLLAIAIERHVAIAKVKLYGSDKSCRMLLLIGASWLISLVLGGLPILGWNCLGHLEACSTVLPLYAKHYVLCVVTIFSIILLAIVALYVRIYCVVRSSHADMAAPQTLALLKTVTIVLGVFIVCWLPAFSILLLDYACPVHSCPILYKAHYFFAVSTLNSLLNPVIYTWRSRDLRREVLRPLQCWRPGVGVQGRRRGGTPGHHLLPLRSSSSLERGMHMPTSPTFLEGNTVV
Sequence of S1P5 (Q9H228 whole entry): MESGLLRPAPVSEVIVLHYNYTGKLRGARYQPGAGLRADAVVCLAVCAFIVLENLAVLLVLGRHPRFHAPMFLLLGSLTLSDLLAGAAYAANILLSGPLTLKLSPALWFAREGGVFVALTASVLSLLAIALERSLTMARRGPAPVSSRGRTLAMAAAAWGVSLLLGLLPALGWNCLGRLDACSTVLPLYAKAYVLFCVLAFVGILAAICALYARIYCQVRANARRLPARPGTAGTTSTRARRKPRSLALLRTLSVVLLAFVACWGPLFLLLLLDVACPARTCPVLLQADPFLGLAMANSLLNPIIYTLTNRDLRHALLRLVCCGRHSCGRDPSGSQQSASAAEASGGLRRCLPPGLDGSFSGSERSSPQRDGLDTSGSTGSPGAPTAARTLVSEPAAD
Sequence of S1P1‐EGFP fusion construct (P21453 whole entry, the tested form may be a part): as the sequence (P21453 whole entry) above

Structure (SMILES): CCCCCCCCc1ccc(CC[C@](N)(CO)COP(=O)(O)O)cc1 [Fingolimod-P, fingolimod phosphate]
- inhibition of S1P-induced Ca2+ mobilization (functional antagonism) (Human primary astrocytes [4]): minor
- effect on inhibiting cAMP production as agonists (Human primary astrocytes [5]): Neither ponesimod nor fingolimod‐P showed any effect
- effect on S1P-induced cAMP inhibition (functional antagonism) (Human primary astrocytes [6]): right shift of cAMP‐inhibitory curves
- effect on intracellular Ca2+ mobilization as agonist (Human primary astrocytes [2]): none of the S1PR modulators (ponesimod, siponimod, ozanimod, or fingolimod‐P) affected intracellular Ca^2+ mobilization

Structure (SMILES): CC(C)Oc1ccc(-c2nc(-c3cccc4c3CC[C@@H]4NCCO)no2)cc1C#N [Ozanimod]
- inhibition of S1P-induced Ca2+ mobilization (functional antagonism) (Human primary astrocytes [4]): blocked S1P‐induced Ca^2+ mobilization in a concentration‐dependent manner
- effect on intracellular Ca2+ mobilization as agonist (Human primary astrocytes [2]): none of the S1PR modulators (ponesimod, siponimod, ozanimod, or fingolimod‐P) affected intracellular Ca^2+ mobilization

Continued, in another order:

- cell surface expression of S1P1 after wash-out (S1P1 [1]): recycled to the cell surface
- cell surface expression of S1P4 (S1P4): relatively less responsive
- EC50 (Human primary astrocytes [2]; Homo sapiens, Astrocyte, read-out: logEC50, intracellular Ca2+ response (converted)): 93.1 nM
Structure (SMILES): CCCCCCCCCCCCC/C=C/[C@@H](O)[C@@H](N)COP(=O)(O)O [S1P, Sphingosine 1‐phosphate]
- cell surface expression of S1P1 (S1P1 [3]): significantly reduced cell surface expression
- cell surface expression of S1P5 (S1P5): significantly reduced cell surface expression
- cell surface expression of S1P3 (S1P3): significantly reduced cell surface expression
- cell surface expression of S1P2 (S1P2): significantly reduced cell surface expression

- S1P1 internalization (S1P1-EGFP imaging) [8]: rapid S1P1 internalization
- Kd (S1P1 [9]): 2.09 ± 0.27 nM
- cell surface expression of S1P4 (S1P4): remained unchanged
- cell surface expression of S1P5 (S1P5): remained unchanged
- cell surface expression of S1P3 (S1P3): remained unchanged
- cell surface expression of S1P2 (S1P2): remained unchanged
Structure (SMILES): CCC/N=C1\S/C(=C\c2ccc(OC[C@H](O)CO)c(Cl)c2)C(=O)N1c1ccccc1C [Ponesimod]
- cell surface expression of S1P1 after wash-out (S1P1 [1]): reduced cell surface expression of S1P1 for a sustained period of time
- GFAP+ astrocytes in the CC [7]: increased in the CC
- GFAP+ astrocytes in the cingulum [7]: tended to decrease in the cingulum
- Iba1+ microglia in the cingulum [7]: significantly decreased
- demyelination in the cingulum (black gold II staining) [7]: protected mice from demyelination in the cingulum
- number of Olig2+ oligodendrocytes in CC and cingulum [7]: increased
- inhibition of S1P-induced Ca2+ mobilization (functional antagonism) (Human primary astrocytes [4]): blocked S1P‐induced Ca^2+ mobilization in a concentration‐dependent manner
- effect on inhibiting cAMP production as agonists (Human primary astrocytes [5]): Neither ponesimod nor fingolimod‐P showed any effect
- remyelination after cuprizone diet cessation ([10]; prolonged treatment (3 weeks)): significantly enhanced remyelination in the cingulum
- remyelination after cuprizone diet cessation ([10]; short-term treatment (1 week)): did not show any beneficial effects
- effect on S1P-induced cAMP inhibition (functional antagonism) (Human primary astrocytes [6]): effectively blocked S1P‐induced cAMP inhibition
- Ca2+ signal at highest concentration (Human primary astrocytes [2]; 30 µM, Figure S1): induced a Ca^2+ signal only at the highest concentration
- effect on intracellular Ca2+ mobilization as agonist (Human primary astrocytes [2]): none of the S1PR modulators (ponesimod, siponimod, ozanimod, or fingolimod‐P) affected intracellular Ca^2+ mobilization
- cell surface expression of S1P1 (S1P1 [3]): only reduced the cell surface expression of S1P1
- common DEGs: upregulated by cytokines and downregulated by ponesimod (Human primary astrocytes [11]; 24 and 48 h): 2432 DEGs
- number of downregulated DEGs, cytokines + ponesimod vs cytokines (Human primary astrocytes [11]; 24 h): 4031
- number of upregulated DEGs, cytokines + ponesimod vs cytokines (Human primary astrocytes [11]; 24 h): 34
- number of DEGs, cytokines + ponesimod vs cytokines (Human primary astrocytes [11]; 24 h): 4065 DEGs
- number of downregulated DEGs, cytokines + ponesimod vs cytokines (Human primary astrocytes [11]; 48 h): 822
- number of upregulated DEGs, cytokines + ponesimod vs cytokines (Human primary astrocytes [11]; 48 h): 130
- cellular distribution on UMAP, ponesimod alone (Human primary astrocytes [11]; 48 h, no cytokines): highly overlapping cellular distribution as compared to controls
- number of DEGs, cytokines + ponesimod vs cytokines (Human primary astrocytes [11]; 48 h): 952 DEGs
- expression of S1PR1, S1PR2 and S1PR3 (Human primary astrocytes [11]; cytokine-enhanced expression): suppressed
- FOS expression (Human primary astrocytes [11]; cytokine-stimulated astrocytes): significantly inhibited FOS expression
- metallothionein (MT) gene expression in Cluster 8 (Human primary astrocytes [11]; cytokine-stimulated astrocytes): significantly downregulated
- proliferating astrocyte clusters (Clusters 6, 9, and 12) (Human primary astrocytes [11]; cytokine-stimulated astrocytes): blocked decreases in proliferating astrocyte clusters
- cellular fractions of reactive astrocyte clusters (Human primary astrocytes [11]; cytokine-stimulated astrocytes, Clusters 3, 8, 10, 11, 15): selectively decreased the cellular fractions of Clusters 8, 10, and 15
- MS fatigue, secondary endpoint (MS fatigue): achieved a novel secondary endpoint of reduced MS fatigue
- selectivity for S1P1 as compared to other S1PRs (S1P1 [12]): > 10 fold

- Kd (S1P1 [9]): 0.8 ± 0.97 nM
Structure (SMILES): CCc1cc(/C(C)=N/OCc2ccc(C3CCCCC3)c(C(F)(F)F)c2)ccc1CN1CC(C(=O)O)C1 [Siponimod]
- inhibition of S1P-induced Ca2+ mobilization (functional antagonism) (Human primary astrocytes [4]): minor
- effect on intracellular Ca2+ mobilization as agonist (Human primary astrocytes [2]): none of the S1PR modulators (ponesimod, siponimod, ozanimod, or fingolimod‐P) affected intracellular Ca^2+ mobilization

— PMC8740777 (The FASEB Journal, 2022)
